Only some compounds are listed: those with a hit (about 2% of all), similar ones and a draw of the others.
CTSL1 counter: cathepsin L1 inhibition, PFM18AAP counter-screen. recombinant F. hepatica cathepsin L1, Z-Leu-Arg-MCA fluorescence. inhibition, % at 5.96 µM. 300,000 compounds, 0.49% hits. AID 1906;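 active means inhibition above the mean of all tested compounds plus 3 SD, set per screening campaign, cut at about 17% in these data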;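 further: 0% = plate median of test compound wells and 100% = 1 µM Z-Phe-Ala-diazomethylketone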
PP5 primary: inhibitors of human protein phosphatase 5 (PP5). P53041. purified PP5c, OMFP substrate fluorescence. inhibition, % at 6.7 µM. 320,000 compounds, 0.18% hits;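 active means inhibition above the campaign's mean inhibition across all tested compounds plus 3 SD, cut at about 9.5% in these data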;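 further: 0% = DMSO only and 100% = 100 µM cantharidin control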
GSTO1 inh: counter-screen for RBBP9 inhibitors: inhibitors of human GSTO1 | 300,000 compounds, 1.1% hits | recombinant GSTO1, activity-based probe fluorescence polarization | AID 1974 | inhibition, % at 5.96 µM | P78417;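 active means inhibition above the campaign mean inhibition plus 3 SD, cut at about 35% in these data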;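 further: 0% = GSTO1-1 with DMSO and 100% = wells lacking GSTO1-1 enzyme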
UCH37 inh: human UCH37 deubiquitinating enzyme inhibition. AID 588478. Q9Y5K5. 330,000 compounds, 0.33% hits. inhibition, % (no concentration beside the values). purified proteasome/UCH37, Ub-AMC cleavage fluorescence;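 active means mean inhibition over replicate wells above about 20%, limit read from the data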;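 further: 0% = compound-free wells with enzyme and 100% = wells lacking proteasome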
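system = Proteasome-associated human UCH37 deubiquitinase | amount = 0.15 nM proteasome as dispensed | medium = pH 7.4 Tris-HCl (50 mM) with ovalbumin, ATP-MgCl2, DTT | incubation = 30 min preincubation with enzyme, 25 min cleavage at room temperature | detection = AMC fluorescence 355/460 nm | read-out basis = percent inhibition | controls = no-proteasome and no-compound wells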
PAD4 inh: inhibitors of human PAD4; Q9UM07; recombinant PAD4, RCA probe fluorescence polarization; inhibition, % at 6.36 µM; 330,000 compounds, 0.41% hits;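 active means percent inhibition above a cutoff equal to the mean of all tested compounds plus 3 SD, cut at about 15% in these data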;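 further: 0% = PAD4 with RCA probe and DMSO and 100% = probe without PAD4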
Target sequence (Q9UM07 whole entry, looked up): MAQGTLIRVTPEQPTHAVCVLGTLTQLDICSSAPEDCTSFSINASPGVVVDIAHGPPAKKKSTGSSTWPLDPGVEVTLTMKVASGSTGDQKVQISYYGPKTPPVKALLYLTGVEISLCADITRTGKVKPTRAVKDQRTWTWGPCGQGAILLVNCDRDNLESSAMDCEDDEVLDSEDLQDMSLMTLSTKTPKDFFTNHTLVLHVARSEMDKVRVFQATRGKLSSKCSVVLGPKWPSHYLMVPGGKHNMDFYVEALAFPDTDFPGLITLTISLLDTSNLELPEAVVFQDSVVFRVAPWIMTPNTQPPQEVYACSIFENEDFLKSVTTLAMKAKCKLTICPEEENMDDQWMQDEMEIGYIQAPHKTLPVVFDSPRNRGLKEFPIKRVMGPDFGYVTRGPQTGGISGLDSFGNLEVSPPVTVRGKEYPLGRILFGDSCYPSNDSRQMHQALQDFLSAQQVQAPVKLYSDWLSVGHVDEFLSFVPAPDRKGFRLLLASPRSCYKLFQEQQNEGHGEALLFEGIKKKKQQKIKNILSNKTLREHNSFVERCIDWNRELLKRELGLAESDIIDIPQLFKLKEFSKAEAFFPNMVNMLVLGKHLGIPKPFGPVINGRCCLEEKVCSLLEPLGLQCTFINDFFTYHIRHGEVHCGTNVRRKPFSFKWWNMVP
Apaf1 inhib: inhibitors of human Apaf-1 apoptosome; 330,000 compounds, 0.71% hits; inhibition, % at 20 µM; reconstituted apoptosome caspase-3 activity, DEVD-Rh110 fluorescence; O14727; active means inhibition of at least 40% at 20 µM;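 further: plate controls were DMSO wells for no effect and DEVD-CHO caspase inhibitor wells for full effect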
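detection = Rh110 fluorescence intensity | test system = biochemical Apaf-1 apoptosome reconstitution | also added = cytochrome c and DEVD-Rh110 substrate | schedule = 30 min plus 50 min, RT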
Apaf-1 inh conf2: confirmation of Apaf-1 inhibitors | AID 504614 | shares compounds with Apaf1 inhib | inhibition, % at 20 µM | reconstituted apoptosome, caspase-3 DEVD-Rh110 fluorescence | 1,800 compounds, 25% hits;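 active means mean inhibition of at least 40% at 20 µM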;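 further: plate controls were DMSO wells for no effect and DEVD-CHO caspase inhibitor control wells for full effect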
Rh110 quench: Rh110 signal interference in Apaf-1 inhibitor counter-screen; shares compounds with Apaf1 inhib; activation (fluorescence interference), % at 20 µM; Rh110 fluorescence interference, quenched caspase reaction; 1,800 tested, under 10 active;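 active means signal rise of 40% or more at 20 µM, treated as a fluorescence artifact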
Apaf1 inh interf: counter-screen for Apaf-1 inhibitors: fluorescence interference, dose response | shares compounds with Apaf1 inhib | fluorescence interference counterscreen, Apaf-1 assay format | IC50, µM | 460 tested, under 10 active; call rule not given here
Active calls of the source: *; . = no result given.

SMILES | CTSL1 counter | PP5 primary | GSTO1 inh | UCH37 inh | PAD4 inh | Apaf1 inhib | Apaf-1 inh conf2 | Rh110 quench | others
COc1ccc(C(CNC(=O)c2cccn2C)N2CCOCC2)cc1 (configuration not stated) | . | 0 | . | 0 | 2 | 47* | 36 | -3
COc1ccc(C=NOCC(=O)NCc2cccs2)c(OC)c1 | . | . | . | 3 | . | . | . | .
C#CCOCCOCCOCCNc1nc(N2CCN(C(=O)Cn3cc(CCCCN)nn3)CC2)nc(N2CCN(C(=O)[C@H]([C@@H](C)CC)n3cc(CCCCN)nn3)CC2)n1 | 1 | 4 | 3 | 1 | -1 | 23 | . | .
COc1cc(C=NNC(=O)c2cc(-c3ccccc3)nc3ccccc23)ccc1O | . | . | . | 4 | . | . | . | .
Cc1nn(-c2ccccc2)c(C)c1CN(C)C(=O)c1ccc(S(=O)(=O)NCc2ccco2)cc1 | . | -1 | . | -2 | -2 | 49* | 14 | 2
COc1cccc2cc(C(=O)NCc3ccc(Cl)cc3)c(=N)oc12 | 4 | 2 | -4 | 3 | 3 | 42* | 24 | 11
O=C(Cc1cccc(C(F)(F)F)c1)OCC(=O)N1CCN(S(=O)(=O)c2ccc(Cl)cc2)CC1 | -8 | 5 | 7 | 6 | -8 | 51* | 28 | -9
CN=c1scc(-c2cccs2)n1N=Cc1ccccc1O | . | . | . | 3 | . | . | . | .
COCCCOc1cc(NCc2ccccc2)c2ncn(C(C)C)c2c1 | . | . | . | 0 | -8 | 41* | 27 | 7
C#CCOCCOCCOCCNc1nc(N2CCN(C(=O)CCCCCCCCCCNC(=O)Cn3cc(C[C@@H](C)O)nn3)CC2)nc(N2CCN(C(=O)CCCCCCCCCCNC(=O)[C@H](CCCN=C(N)N)n3cc(C[C@@H](C)CC)nn3)CC2)n1 | 3 | 5 | -2 | 4 | -1 | 62* | 36 | 6
COc1cc(NCc2ccccc2)c2ncn(Cc3ccccc3)c2c1 | . | . | . | -1 | -1 | 50* | 28 | 4
CC[C@@H](C)[C@H](CNC)NC[C@@H](Cc1cccc2ccccc12)NCCc1cccc(C(F)(F)F)c1 | -2 | 5 | 5 | 2 | -2 | 70* | 48* | 13 | Apaf1 inh interf=>100
C#CCOCCOCCOCCNc1nc(N2CCN(C(=O)C([C@@H](C)O)n3cc([C@@H](N)CCCCN)nn3)CC2)nc(N2CCN(C(=O)[C@H](CCCCN)n3cc([C@@H](N)CC(N)=O)nn3)CC2)n1 (some centres not stated) | . | . | . | 4 | 3 | 51* | 9 | -2
COc1cccc(CN(C)C(=O)c2cc(S(=O)(=O)NCc3ccccc3)ccc2C)c1OC | 3 | 0 | 10 | 5 | -5 | 29 | . | .
CCOC(=O)CP(=O)(c1ccccc1)c1ccccc1 | 1 | 1 | 1 | 5 | 2 | 6 | . | .
O=C(NN=Cc1ccccc1)c1ccco1 | . | . | . | 2 | . | . | . | .
Cc1cc(C)c2c(c1)C(=NNC(=O)c1cc(C)oc1C)CCC2 | . | . | . | 2 | . | . | . | .
COc1ccc(NS(=O)(=O)c2cccc(C(=O)NN=Cc3ccccc3OC)c2)cc1 | . | . | . | 1 | . | . | . | .
COc1cccc2nc3cc(C)c(C)cc3nc12 | 10 | 3 | 48* | . | -13 | 84* | 22 | 7
COc1ccc(C(=O)NCC(=O)NN=Cc2ccc(C)o2)cc1OC | . | . | . | 4 | . | . | . | .
[C-]#[N+][C@H](O[C@@H]1O[C@H](CO)[C@@H](O)[C@H](O)[C@H]1O)c1ccccc1 | -3 | -1 | 1 | 5 | -2 | -2 | . | .
CN(C)S(=O)(=O)c1ccc(NC(=O)CN2CCCC2c2ccc3c(c2)OCCCO3)cc1 (configuration not stated) | . | 0 | . | 3 | 1 | 46* | 32 | 4
CCC(COC(=O)c1ccccc1)Oc1cc(NCc2ccccc2)c2ncn(C(C)C)c2c1 (configuration not stated) | . | . | . | 0 | 0 | 69* | 26 | 10
CCN1C(=O)/C(=C\c2ccncc2)SC1=S | -5 | -1 | -4 | 6 | -11 | 13 | . | .
COc1ccccc1OCC(=O)NCC1CCCN(C(=O)c2ccccc2SC)C1 (configuration not stated) | -6 | 0 | 6 | 5 | 2 | 51* | 10 | -1
O=C1C(=O)N(CCN2CCOCC2)C(c2ccccc2)/C1=C(\O)c1ccc2c(c1)OCCO2 (configuration not stated) | 0 | 0 | 4 | 7 | 0 | 50* | 1 | 5
Fc1ccc(-[n+]2nc(Nc3ccccc3)sc2-c2c3ccccc3cc3ccccc23)cc1 | -2 | 2 | -3 | 5 | 1 | 42* | 15 | 4
